Laboratory results reported in ChEMBL document CHEMBL1147971, “Evaluation of N-(phenylmethyl)-4-[5-(phenylmethyl)-4,5,6,7-tetrahydro-1H-imidazo[4,5-c]pyridin-4-yl]benzamide inhibitors of Mycobacterium tuberculosis growth” (Bioorg Med Chem Lett, 2007).
≈ marks a conversion by molar mass, not a printed value. Calls of active or inactive are those of the source. The rule behind the calls is not given here.

Experiments:
Staphylococcus aureus = test: Antibacterial activity against Staphylococcus aureus ATCC 29213; format: functional, organism-based
[1] = system: Mycobacterium tuberculosis; test: Antibacterial activity against Mycobacterium tuberculosis; format: functional
In short: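 M. tuberculosis broth cultures grown in 96-well microtitre plates with drug. Growth read indirectly by metabolic reduction of fluorescent Alamar blue. MIC taken as the minimum drug concentration giving 50% inhibition of growth.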

[2] = Cytotoxicity against HEPG2 cells; format: cell-based; conditions: human; for cytotoxicity: read-out: Inhibition; for CC50: read-out: TC50 (the source's name)
[3] = Permeability across artificial cell membrane; format: ADME; conditions: for Papp: not told, read-out: permeability
In short: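 High-throughput artificial membrane assay measuring passive diffusion of compound across a phospholipid monolayer.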

[4] = Mycobacterium tuberculosis, read-out: MIC

COc1ccc(CNC(=O)c2ccc(C3c4nc[nH]c4CCN3Cc3cc(OC)c(OC)cc3OC)cc2)cc1 (configuration not stated)
Activity (Staphylococcus aureus): Active | MIC [1, 4]: 63 µM (≈ 34.2 µg/mL) | cytotoxicity [2]: 20% | CC50 [2]: > 11.5 µM

COc1ccc(CNC(=O)c2ccc(C3c4nc[nH]c4CCN3Cc3cccc(Cl)c3)cc2)cc1 (stereo in doubt; 8f)
cytotoxicity [2]: 25% | CC50 [2]: > 12.8 µM

COc1ccc(CNC(=O)c2ccc(C3c4nc[nH]c4CCN3c3ccc4ccccc4c3)cc2)cc1 (configuration not stated)
MIC [1, 4]: 32 µM (≈ 15.6 µg/mL) | cytotoxicity [2]: 25% | CC50 [2]: > 12.4 µM

COc1ccc(CNC(=O)c2ccc(C3c4nc[nH]c4CCN3Cc3cccc(Cl)c3)cc2)cc1 (stereo in doubt; 9d)
Papp [3]: 21 ×10⁻⁶ cm/s | MIC [1, 4]: 63 µM (≈ 30.7 µg/mL)

COc1ccc(CNC(=O)c2ccc(C3c4nc[nH]c4CCN3Cc3cccc(Cl)c3Cl)cc2)cc1 (stereo in doubt; 9a)
Papp [3]: 8 ×10⁻⁶ cm/s

O=C(NCc1ccccc1)c1ccc(C2c3nc[nH]c3CCN2Cc2cccc(Cl)c2)cc1 (configuration not stated)
MIC [1, 4]: 32 µM (≈ 14.6 µg/mL)

O=C(NCc1ccccc1)c1ccc(C2c3nc[nH]c3CCN2Cc2cccc(Cl)c2Cl)cc1 (configuration not stated)
MIC [1, 4]: 32 µM (≈ 15.7 µg/mL)

O=C(NCc1ccccc1)c1ccc(C2c3nc[nH]c3CCN2c2ccc3ccccc3c2)cc1 (configuration not stated)
MIC [1, 4]: 16 µM (≈ 7.34 µg/mL) | cytotoxicity [2]: > 20% | CC50 [2]: > 13.2 µM

COc1ccc(CNC(=O)c2ccc(C3c4nc[nH]c4CCN3Cc3cccc(Cl)c3)cc2)cc1 (stereo in doubt; 9c)
permeability [3]: 210 nm/s | MIC [1]: 32 µM (≈ 15.6 µg/mL)

COc1ccc(CNC(=O)c2ccc(C3c4nc[nH]c4CCN3Cc3cccc(Cl)c3Cl)cc2)cc1 (stereo in doubt; 9b)
permeability [3]: 80 nm/s | MIC [1]: 63 µM (≈ 32.9 µg/mL)

COc1ccc(CNC(=O)c2ccc(C3c4nc[nH]c4CCN3Cc3cccc(Cl)c3Cl)cc2)cc1 (stereo in doubt; 8e)
MIC [1, 4]: 32 µM (≈ 16.7 µg/mL)
